In ChEMBL document CHEMBL4425110, “ICI 56,780 Optimization: Structure-Activity Relationship Studies of 7-(2-Phenoxyethoxy)-4(1H)-quinolones with Antimalarial Activity” (J Med Chem, 2016):
pEC50: −log10 of the molar value.

Legend:
[1] = test system: Plasmodium falciparum; assay: Antimalarial activity against Plasmodium falciparum W2; type: functional, organism-based
[2] = test system: Plasmodium falciparum; assay: Antimalarial activity against Plasmodium falciparum TM90-C2B; type: functional, organism-based
[3] = test system: J774; assay: Cytotoxicity against mouse J774 cells; type: cell-based
[4] = test system: Plasmodium falciparum; assay: Resistance index, ratio of EC50 for Plasmodium falciparum TM90-C2B to EC50 for Plasmodium falciparum W2; type: functional
[5] = test system: Plasmodium berghei; assay: Antimalarial activity against Plasmodium berghei; type: functional, organism-based
Summary of the method: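 In vitro liver-stage (exoerythrocytic) assay against P. berghei; the value is the EC50 (nM).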

[6] = Liver blood index, ratio of EC50 for Plasmodium falciparum W2 to EC50 for Plasmodium berghei; type: functional
Summary of the method: (§1)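 Liver-stage EC50 measured in vitro against P. berghei. Liver blood index is the blood-stage EC50 divided by the P. berghei EC50, using either W2 or TM90-C2B as the blood-stage strain.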

[7] = Liver blood index, ratio of EC50 for Plasmodium falciparum TM90-C2B to EC50 for Plasmodium berghei; type: functional; summary of the method: as §1

Compound	pEC50 [1]	pEC50 [2]	pEC50 [3]	Ratio EC50 [4]	pEC50 [5]	Ratio EC50 [6]	Ratio EC50 [7]
COC(=O)c1c[nH]c2ccc(C(C)C)cc2c1=O	6.45	< 4.99	< 4.70	>28.8	–	–	–
CCc1ccc2[nH]cc(C(=O)OC)c(=O)c2c1	6.84	< 4.97	< 4.70	>74.5	–	–	–
CCCCc1cc2c(=O)c(C#N)c[nH]c2cc1OCCOc1ccccc1	7.01	5.50	< 4.70	32.6	8.22	15.7	521
CCOc1ccc2[nH]cc(C(=O)OC)c(=O)c2c1	6.53	< 5.00	< 4.70	>34.6	–	–	–
COC(=O)c1c[nH]c2ccc(-c3ccccc3)cc2c1=O	5.68	5.14	< 4.70	3.44	< 6.75	–	–
CCCCc1cc2c(=O)c(Br)c[nH]c2cc1OCCOc1ccccc1	8.33	7.31	5.09	10.5	7.73	0.248	2.6
CCCCc1cc2c(=O)c(C(=O)O)c[nH]c2cc1OCCOc1ccccc1	7.19	5.95	< 4.70	17.3	9.57	240	4160
CCCc1cc2c(=O)c(C(=O)OC)c[nH]c2cc1OCCOc1ccccc1	9.80	7.37	< 4.70	270	> 10.22	–	–
COC(=O)c1c[nH]c2cc(OCCOc3ccccc3)c(Br)cc2c1=O	8.35	6.07	< 4.70	189.5	9.47	13.3	2520
COC(=O)c1c[nH]c2cc(F)ccc2c1=O	7.58	6.40	< 4.70	15.1	< 7.00	–	–
COC(=O)c1c[nH]c2ccc(OC)cc2c1=O	6.32	< 4.97	5.21	>22.2	7.10	6.05	–
COC(=O)c1c[nH]c2ccc(Oc3ccccc3)cc2c1=O	6.42	5.15	< 4.70	18.5	–	–	–
CCCCc1cc2c(=O)c(C(=O)NCC)c[nH]c2cc1OCCOc1ccccc1	6.69	< 5.21	< 4.70	>29.7	–	–	–
COC(=O)c1c[nH]c2ccc(Oc3ccc(F)cc3)cc2c1=O	6.93	5.24	< 4.70	48.8	–	–	–
CCCCc1cc2c(=O)c(C(=O)NC(C)C)c[nH]c2cc1OCCOc1ccccc1	5.48	5.29	< 4.70	1.54	–	–	–
CCCCc1cc2c(=O)c(C(C)=O)c[nH]c2cc1OCCOc1ccccc1	8.01	6.42	–	39.1	–	–	–
COC(=O)c1c[nH]c2cc(Cl)ccc2c1=O	5.63	5.24	< 4.70	2.46	–	–	–
CCCCc1ccc2[nH]ccc(=O)c2c1	6.45	< 4.91	< 4.70	>35.2	6.40	0.89	–
CCCCCc1cc2c(=O)c(C(=O)OC)c[nH]c2cc1OCCOc1ccccc1	9.74	7.16	< 4.70	375	> 9.25	–	–
COC(=O)c1c[nH]c2cc(OCc3ccccc3)ccc2c1=O	5.74	5.09	4.72	4.42	–	–	–
O=c1cc[nH]c2cc(OCCOc3ccccc3)ccc12	5.22	5.11	< 4.70	1.29	< 6.45	–	–
COC(=O)c1c[nH]c2cc(-c3ccccc3)ccc2c1=O	5.59	4.95	< 4.70	4.41	–	–	–
